Screens: PubChem BioAssay, several laboratories
NR1D1 modulator: modulators of Rev-erb alpha DNA binding, primary screen, biochemical, FITC-DNA, fluorescence polarization, uHTS; Nuclear receptor subfamily 1 group D member 1 (Homo sapiens), P20393; Rev-erbα–FITC-DNA binding, 90 min; activity, % at 10 µM; 0.79% of 370,000 active;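 active = activity above about 14%, limit read from the data; passing the limit was not always enough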;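 also: 0% = DMSO wells with 35 nM protein and 100% = DMSO wells with 750 nM protein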
PG9 Ab binder: binders of HIV-1 gp120 antibody PG9, primary screen, biochemical, TR-FRET; TR-FRET gp120-PG9 antibody binding; AID 624416, 2012; 0.43% of 360,000 active; inhibition, % at 6.7 µM; in the data active = inhibition above about 8.5%
MT1-MMP act inh: blockers of MT1-MMP proenzyme processing, primary screen, HT1080 RFP-PRO-GFP cells, GFP/RFP fluorescence; Matrix metalloproteinase-14 (Homo sapiens), P50281; GFP/RFP ratio fluorescence, overnight; percent of plate control window, DMSO zero; GFP/RFP ratio change, % at 20 µM; 0.061% of 360,000 active; AID 651647, 2012;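 active = GFP/RFP ratio change of at least 30% with cell ATP level not reduced by more than half and red fluorescence within 50% of control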
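system = RFP-PRO-GFP reporter HT1080 cells | dosing = 20 µM single dose, 1% DMSO | timing = overnight cell settling, then overnight compound exposure, 37 °C, 5% CO2 | read-out basis = GFP/RFP fluorescence ratio | controls = DMSO and RFP-L50D-GFP cell wells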
SKN-1 inh: suppressors of acrylamide-induced Pgst-4::GFP reporter in worms, primary screen, SKN-1 inhibitor project, whole organism, uHTS, GFP/RFP fluorescence ratio, strain VP596 | C. elegans VP596 Pgst-4::GFP/RFP ratio, 24 h | inhibition, % at 21.8 µM | 0.49% of 360,000 active | AID 624304, 2012;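 active = interference check ratio from 0.5 to 1.5 plus GFP to RFP signal ratio inhibition reaching or exceeding a fixed threshold, cut at about 30% in these data, passing the limit was not always enough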
NR2E3 ag-1: NR2E3 agonists in two-hybrid cells, primary screen, cell-based, luminescence, CHO-S, Gal4-NCOR/VP16-NR2E3 | Photoreceptor-specific nuclear receptor (Homo sapiens), Q9Y5X4 | luciferase | inhibition of corepressor binding, % at 3.98 µM | 0.35% of 360,000 active;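 active = inhibition above the mean of all tested compounds plus 3 SD, cut at about 70% in these data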;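 also: 0% = DMSO with NR2E3 transfected cells and 100% = cells lacking NR2E3 construct; higher means lower luciferase signal from less NR2E3 corepressor binding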
Target sequence (Q9Y5X4 whole entry, looked up, the tested form may be a part): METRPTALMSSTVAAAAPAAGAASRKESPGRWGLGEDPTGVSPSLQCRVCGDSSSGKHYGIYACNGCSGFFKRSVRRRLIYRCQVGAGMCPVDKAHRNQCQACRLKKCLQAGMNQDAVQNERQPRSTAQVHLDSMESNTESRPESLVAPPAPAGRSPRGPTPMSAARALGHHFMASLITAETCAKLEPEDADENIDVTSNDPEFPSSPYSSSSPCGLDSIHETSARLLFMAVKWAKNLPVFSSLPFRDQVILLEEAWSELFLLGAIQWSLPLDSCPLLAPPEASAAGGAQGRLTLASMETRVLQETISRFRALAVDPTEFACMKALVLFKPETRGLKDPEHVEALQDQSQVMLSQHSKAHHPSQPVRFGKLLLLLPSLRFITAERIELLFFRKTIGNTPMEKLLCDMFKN
NR2E3 ag-2: inhibitors of NR2E3-RetCOR corepressor binding, primary screen, NR2E3 agonist project, biochemical, TR-FRET, GST-NR2E3, biotin-RetCOR. Photoreceptor-specific nuclear receptor (Homo sapiens), Q9Y5X4. 1536-well. inhibition of corepressor binding, % at 4.78 µM. 0.12% of 320,000 active. AID 2300, 2010;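 active = percent inhibition above the cutoff of mean plus 3 SD of all tested compounds, set per screening campaign, cut at about 20% in these data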;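 also: 0% = DMSO wells and 100% = biotin wells as full block of FRET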
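Format: 1536-well format; test system: GST-NR2E3 and biotin-RetCOR proteins; read-out basis: percent inhibition of TR-FRET ratio; timing: 5 h incubation at 4 °C; detection: time-resolved FRET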
NR2E3 ag conf: NR2E3 agonist confirmation in cells, cell-based, luminescence, CHO-S two-hybrid; CHO-S mammalian two-hybrid NR2E3-NCOR, luciferase luminescence; 51% of 2,300 active; shares compounds with NR2E3 ag-1; inhibition, % at 3.98 µM;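 active = average inhibition above a cutoff equal to the mean inhibition of all tested compounds plus one SD, cut at about 70% in these data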;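 also: 0% = DMSO in NR2E3 cells and 100% = DMSO in cells lacking NR2E3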
GAL4-VP16 luc: GAL4-VP16 reporter modulators, confirmation, counter-screen for NR2E3 agonist project, cell-based, luminescence, CHO-S, high throughput. shares compounds with NR2E3 ag-1. CHO-S GAL4-VP16 luciferase reporter. inhibition, % at 3.98 µM. 29% of 2,300 active;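 active = mean inhibition above a cutoff equal to the average over all tested compounds plus one standard deviation, cut at about 70% in these data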;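 also: luciferase from a UAS reporter driven by GAL4-VP16 transactivation; 0% = DMSO with VP16-transfected cells and 100% = DMSO with cells lacking VP16; higher means less reporter light so more repression of VP16 activity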
The depositor's hits bear a star. A selection: hits, their analogues and other compounds. The true share with any hit is near 1.9%.

c1ccc(CNc2nc(-c3ccccc3)nc3ccccc23)cc1 was read as NR1D1 modulator 1.5, PG9 Ab binder -2.5, MT1-MMP act inh 1.3, SKN-1 inh 28.4, NR2E3 ag-1 -26.9 and NR2E3 ag-2 0.1.
Screening Cc1cccc(-n2ncc3c2CCCC3NC(=O)Cc2c(C)noc2C)c1C (stereo not given) returned NR1D1 modulator -0.4, PG9 Ab binder -2.5, MT1-MMP act inh -0.8, SKN-1 inh 3.5, NR2E3 ag-1 60.0, NR2E3 ag-2 0.2, NR2E3 ag conf 54.4 and GAL4-VP16 luc 56.9.
Screening CCOC(=O)C1=C[C@@H](C(C)(C)C)N(S(=O)(=O)c2ccc([N+](=O)[O-])cc2)[C@H]1c1ccccc1 returned NR1D1 modulator -0.2, PG9 Ab binder -2.2, MT1-MMP act inh -7.7, SKN-1 inh 4.4, NR2E3 ag-1 70.2*, NR2E3 ag conf 44.8 and GAL4-VP16 luc 32.2.
`Cc1cccc(NC(=O)Cn2cc(C(=O)C3CC3)c3ccccc32)c1` gave NR1D1 modulator 5.9, PG9 Ab binder 1.1, MT1-MMP act inh 1.2, SKN-1 inh 21.4, NR2E3 ag-1 0.4 and NR2E3 ag-2 1.1.
`CC(=O)Nc1ccc(Sc2ccc([N+](=O)[O-])o2)cc1` gave NR1D1 modulator -2.5, PG9 Ab binder 0.6, MT1-MMP act inh -9.9, SKN-1 inh -0.8, NR2E3 ag-1 72.2*, NR2E3 ag conf 92.6* and GAL4-VP16 luc 4.0.
Screening CN(C)S(=O)(=O)N1CCC(Oc2ccc(C(=O)N3C[C@H]4CC[C@H]3C4)cc2)CC1 returned NR1D1 modulator 0.2, PG9 Ab binder -1.2, MT1-MMP act inh -1.0, SKN-1 inh -4.1, NR2E3 ag-1 60.2, NR2E3 ag-2 -0.3, NR2E3 ag conf 8.4 and GAL4-VP16 luc 14.7.
For Cn1nc(C(C)(C)C)cc1C(=O)NCc1ccc(N2CCCC2=O)cc1 the results were NR1D1 modulator -4.0, PG9 Ab binder -0.4, MT1-MMP act inh 8.2, SKN-1 inh -6.4, NR2E3 ag-1 92.4*, NR2E3 ag-2 2.0, NR2E3 ag conf 96.4* and GAL4-VP16 luc 86.9*.
For CN(C)N1C(N)=C(C#N)C(c2ccc(F)cc2)C2=C1CCCC2=O (stereo not given) the results were NR1D1 modulator -7.9, PG9 Ab binder 1.6, MT1-MMP act inh -0.4, SKN-1 inh 2.8, NR2E3 ag-1 -21.9 and NR2E3 ag-2 -3.0.
For COC(=O)C1=C(C)N(Cc2ccccc2)C(=S)NC1c1ccc(Br)cc1 (stereo not given) the results were NR1D1 modulator 10.2 and PG9 Ab binder 0.2.
`COC(=O)C1=C(C)N(Cc2ccc(C(F)(F)F)cc2)C(=NCc2ccc3c(c2)OCO3)NC1c1cccc(Cl)c1` (stereo not given) gave NR1D1 modulator 2.4 and PG9 Ab binder 1.7.
Fc1ccc2[nH]c3c(N4CCc5ccccc5C4)ncnc3c2c1 was read as NR1D1 modulator -7.6, PG9 Ab binder -0.5, MT1-MMP act inh 2.8, SKN-1 inh 11.9, NR2E3 ag-1 72.5*, NR2E3 ag-2 -3.8, NR2E3 ag conf 93.9* and GAL4-VP16 luc 87.1*.
Screening Cc1ccc(C)c(N2CCN(S(=O)(=O)c3csc(C(N)=O)c3)CC2)c1 returned NR1D1 modulator 1.2, PG9 Ab binder -1.2, MT1-MMP act inh -1.5, SKN-1 inh 11.0, NR2E3 ag-1 61.2, NR2E3 ag-2 0.9, NR2E3 ag conf 16.8 and GAL4-VP16 luc 38.9.
`Cc1ccccc1C(=O)N1CCN(c2ccc(NC(=S)NC(=O)c3cccs3)cc2)CC1` gave NR1D1 modulator -1.8, PG9 Ab binder 0.6, MT1-MMP act inh -1.4, SKN-1 inh -11.9, NR2E3 ag-1 61.9, NR2E3 ag-2 6.2, NR2E3 ag conf 63.4 and GAL4-VP16 luc 35.0.
Screening Nc1ncnc2c1ncn2[C@@H]1O[C@H](C(=O)N[C@@H](CCc2ccccc2)C(=O)O)[C@@H](O)[C@H]1O returned NR1D1 modulator -1.0 and PG9 Ab binder -2.8.
`Cn1c(=O)c2c(nc(Br)n2CC(=O)c2cccs2)n(C)c1=O` gave NR1D1 modulator -0.2, PG9 Ab binder 1.8, MT1-MMP act inh 4.2, SKN-1 inh -15.7, NR2E3 ag-1 -4.6 and NR2E3 ag-2 -0.1.
Screening C=CC[n+]1c(-c2ccc(Cl)cc2Cl)csc1Nc1ccc(NC(C)=O)cc1 returned NR1D1 modulator 4.0, PG9 Ab binder -1.0, MT1-MMP act inh -6.8, SKN-1 inh 1.5, NR2E3 ag-1 68.2, NR2E3 ag-2 -2.8, NR2E3 ag conf 73.2* and GAL4-VP16 luc 56.4.
Cc1c(NC(=O)NCCN2C(=O)C3C4C=CC(C4)C3C2=O)c(=O)n(-c2ccccc2)n1C (stereo not given) was read as NR1D1 modulator -5.9, PG9 Ab binder 1.2, MT1-MMP act inh -1.2, SKN-1 inh 13.3, NR2E3 ag-1 3.6 and NR2E3 ag-2 0.5.
Screening O=C(C(=O)c1cc(Br)ccc1O)c1cc(Br)ccc1O returned NR1D1 modulator -0.8, PG9 Ab binder -2.4, MT1-MMP act inh 0.4, SKN-1 inh 2.5, NR2E3 ag-1 99.4*, NR2E3 ag conf 100.4* and GAL4-VP16 luc 92.0*.
Screening CCOC(=O)c1cc(C)nc(SC)c1C#N returned NR1D1 modulator -1.0, PG9 Ab binder -1.2, MT1-MMP act inh 0.7, SKN-1 inh -3.4, NR2E3 ag-1 -34.2 and NR2E3 ag-2 3.6.
Screening CCOC(=O)c1cnc2cc(C)nn2c1C returned NR1D1 modulator -4.1, PG9 Ab binder 0.1, MT1-MMP act inh 2.0, SKN-1 inh -5.4, NR2E3 ag-1 -29.8 and NR2E3 ag-2 -2.2.
`COc1cccc(C(=O)N[C@H](C(=O)N2CCC[C@H]2C(=O)NCCc2ccccc2Cl)C2CCCCC2)c1` gave NR1D1 modulator -4.2 and PG9 Ab binder -2.2.
`O=c1c(Sc2ccccc2)c(C(F)(F)F)[nH]n1-c1ccccc1` gave NR1D1 modulator -2.3, PG9 Ab binder -1.7, MT1-MMP act inh -1.1, SKN-1 inh 7.9, NR2E3 ag-1 56.9, NR2E3 ag-2 2.9, NR2E3 ag conf 97.3* and GAL4-VP16 luc 74.0*.
